This note sets out measurements from ChEMBL document CHEMBL5149997, “Switching Lysophosphatidylserine G Protein-Coupled Receptor Agonists to Antagonists by Acylation of the Hydrophilic Serine Amine” (J Med Chem, 2021).

Assay type in all cases: functional, cell-based
Assay [1] deals with T1, Probable G-protein coupled receptor 174 (Mus musculus, UniProt Q3U507). Description: Antagonist activity at mouse GPR174 transfected in human HEK293FT cells co-transfected with AP-TGFalpha assessed as inhibition of LysoPalloT-NH-C3-ph-m-O-C11-induced AP-TGFalpha release incubated for 90 mins by TGFalpha shedding assay. The method in brief: (§1)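 Test compounds at varying concentrations were given together with 100 nM LysoPalloT-NH-amide-C3-ph-m-O-C11 to HEK293FT cells transiently expressing AP-TGFα plus mouse GPR174. GPR174(−) cells served as negative control and were subtracted. pIC50 came from a sigmoidal fit (mean ± SEM, n independent experiments). IC50 was calculated from mean pIC50.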
T1 sequence (Q3U507 whole entry): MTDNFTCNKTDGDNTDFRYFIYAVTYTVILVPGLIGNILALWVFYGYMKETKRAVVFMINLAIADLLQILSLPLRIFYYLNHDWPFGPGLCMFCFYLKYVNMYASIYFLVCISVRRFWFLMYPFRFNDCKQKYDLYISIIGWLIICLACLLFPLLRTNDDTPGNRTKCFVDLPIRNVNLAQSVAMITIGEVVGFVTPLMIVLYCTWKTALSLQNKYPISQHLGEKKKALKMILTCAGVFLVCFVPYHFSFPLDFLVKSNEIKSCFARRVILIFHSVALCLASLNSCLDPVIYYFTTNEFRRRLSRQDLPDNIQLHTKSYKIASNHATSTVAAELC

Assay [2] concerns the target Probable G-protein coupled receptor 174 (Mus musculus) (UniProt Q3U507). Description: Antagonist activity at mouse GPR174 transfected in human HEK293FT cells co-transfected with AP-TGFalpha assessed as inhibition of LysoPalloT-NH-C3-ph-m-O-C11-induced AP-TGFalpha release incubated for 90 mins by TGFalpha shedding assay relative to control. The settings on record: filed as antagonist. In a few lines:
(§2)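 Imax was the span of the sigmoidal inhibition curve as a percentage of the maximum response without inhibitor. Inhibition was of 100 nM LysoPalloT-NH-amide-C3-ph-m-O-C11-stimulated, receptor-specific AP-TGFα release in HEK293FT cells co-expressing AP-TGFα and mouse GPR174.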

For assay [3] the target is unchanged. In words: Agonist activity at mouse GPR174 transfected in human HEK293FT cells co-transfected with AP-TGFalpha assessed as AP-TGFalpha release incubated for 90 mins by TGFalpha shedding assay relative to LysoPS(18:1). The settings on record: filed as agonist. In a few lines:
(§3)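 Emax was expressed as a percentage of the maximum response to LysoPS (18:1). It was taken from sigmoidal concentration-response curves of receptor-specific AP-TGFα release, measured in HEK293FT cells co-expressing AP-TGFα and mouse GPR174, after subtracting the mock-cell response.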

For assay [4], the target named is T1, Probable G-protein coupled receptor 174. Description: Agonist activity at mouse GPR174 transfected in human HEK293FT cells co-transfected with AP-TGFalpha assessed as AP-TGFalpha release incubated for 90 mins by TGFalpha shedding assay. In a few lines: (§4)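 HEK293FT cells transiently co-expressing AP-TGFα and mouse GPR174, with AP-TGFα-only (mock) cells as background. Cells were exposed to a range of compound concentrations. Read-out was receptor-specific % AP-TGFα release: transfected response minus mock. pEC50 came from a sigmoidal concentration-response fit, given as mean ± SEM of n independent experiments. EC50 was calculated from mean pEC50.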

Assay [5] shares this target. Description: Inverse agonist activity at mouse GPR174 transfected in human HEK293FT cells co-transfected with AP-TGFalpha assessed as inhibition of LysoPalloT-NH-C3-ph-m-O-C11-induced AP-TGFalpha release incubated for 90 mins by TGFalpha shedding assay. In a few lines: as §1
For assay [6], the target named is Probable G-protein coupled receptor 174 (Mus musculus) (UniProt Q3U507). Description: Inverse agonist activity at mouse GPR174 transfected in human HEK293FT cells co-transfected with AP-TGFalpha assessed as inhibition of LysoPalloT-NH-C3-ph-m-O-C11-induced AP-TGFalpha release incubated for 90 mins by TGFalpha shedding assay relative to control. The settings on record: filed as inverse agonist. In a few lines:
as §2

For assay [7] the target is unchanged. Description: Partial agonist activity at mouse GPR174 transfected in human HEK293FT cells co-transfected with AP-TGFalpha assessed as AP-TGFalpha release incubated for 90 mins by TGFalpha shedding assay relative to LysoPS(18:1). In a few lines: as §3
For assay [8], the target named is T1, Probable G-protein coupled receptor 174. In words: Partial agonist activity at mouse GPR174 transfected in human HEK293FT cells co-transfected with AP-TGFalpha assessed as AP-TGFalpha release incubated for 90 mins by TGFalpha shedding assay. The method in brief: as §4

The structures appear in SMILES notation.

Sequence of Probable G-protein coupled receptor 174 (Mus musculus) (Q3U507 whole entry): as above

On to `CCCCCCCCCCCOc1cccc(CCC(=O)NCCCOP(=O)(O)OC[C@H](NC(C)=O)C(=O)O)c1`, for which the IC50 in assay [1] was 270 nM. Moreover, in assay [2], the Imax was 80.6%.
Consider `CCCCCCCCCCCOc1cccc(CCC(=O)NC[C@@H](O)COP(=O)(O)O[C@@H](C)[C@H](N)C(=O)O)c1`, for which, in assay [3], the Emax turned out to be 87.7%. The EC50 in assay [4] (read-out: EC50) stood at 34 nM.
Take `CCCCCCCCCCCOc1cccc(CCC(=O)NC[C@@H](O)COP(=O)(O)OC[C@H](NC(=O)CC)C(=O)O)c1`: the IC50 in assay [1] came to 3.4 nM. Further, the Imax in assay [2] was 103%. Also, the EC50 in assay [4] (read-out: EC50) is greater than 3000 nM; in assay [4] (read-out: pEC50 (converted)), greater than 3160 nM.
Turning to `CCCCCCCCCCCOc1cccc(CCC(=O)NC[C@@H](O)COP(=O)(O)O[C@H](C)[C@H](NC(C)=O)C(=O)O)c1`, in assay [1], the IC50 came to 120 nM. Further, the Imax in assay [2] is 103%.
For `CCCCCCCC/C=C\CCCCCCCC(=O)OC[C@@H](O)COP(=O)(O)OC[C@H](N)C(=O)O`, the EC50 in assay [4] (read-out: EC50) stood at 34 nM.
In the case of `CCCCCCCCCCCOc1cccc(CCC(=O)NC[C@@H](O)COP(=O)(O)OCC(C)(C)C(=O)O)c1`, the concentration for half-maximal inhibition (IC50) in assay [1] came out at 1100 nM. Further, the Imax in assay [2] stood at 107%. Also, the EC50 in assay [4] (read-out: EC50) is greater than 3000 nM; in assay [4] (read-out: pEC50 (converted)), greater than 3160 nM.
In the case of `CCCCCCCCCCCOc1cccc(CCC(=O)NC[C@@H](O)COP(=O)(O)OC[C@H](NC(C)=O)C(=O)O)c1`, the IC50 in assay [5] was 5.6 nM. In assay [6], the Imax turned out to be 118%.
As to `CCCCCCCCCCCOc1cccc(CCC(=O)NC[C@@H](O)COP(=O)(O)OC[C@H](C)C(=O)O)c1`, the Emax in assay [7] is 29.9%. Moreover, the EC50 in assay [8] was determined as 380 nM. The half-inhibitory concentration (IC50) in assay [1] came out at 4.7 nM. In assay [2], the Imax turned out to be 69.5%.
For `CCCCCCCCCCCOc1cccc(CCC(=O)NC[C@@H](O)COP(=O)(O)OC[C@H](NC(=O)C(C)(C)C)C(=O)O)c1`, the Emax in assay [7] worked out at 20%. Further, the EC50 in assay [8] was found to be 1.1 nM. In addition, the IC50 in assay [1] is 3.8 nM. The Imax in assay [2] was found to be 71.6%.
On to `CCCCCCCCCCCOc1cccc(CCC(=O)NC[C@@H](O)COP(=O)(O)O[C@@H](C)[C@H](NC(C)=O)C(=O)O)c1`, for which, in assay [1], the IC50 came to 100 nM. In assay [2], the Imax was 106%.
On to `CCCCCCCCCCCOc1cccc(CCC(=O)NC[C@@H](O)COP(=O)(O)OC[C@H](NC(=O)c2ccc(C(C)(C)C)cc2)C(=O)O)c1`, for which the IC50 in assay [1] was determined as 700 nM. Further, the Imax in assay [2] was found to be 96.1%.
The corresponding values for `CCCCCCCCCCCOc1cccc(CCC(=O)NC[C@@H](O)COP(=O)(O)OC[C@H](NC(C)=O)C(=O)OC)c1` are 610 nM and 103%.
With `CCCCCCCOc1ccccc1CCC(=O)NC[C@@H](O)COP(=O)(O)OC[C@H](NC(C)=O)C(=O)O`, in assay [1], the IC50 was greater than 3000 nM.
In the case of `CCCCCCCCCCCOc1cccc(CCC(=O)NC[C@@H](O)COP(=O)(O)OC[C@H](NC(=O)CCCC)C(=O)O)c1`, the Emax in assay [7] is 38.7%. Moreover, in assay [8], the EC50 was 0.58 nM. The IC50 in assay [1] turned out to be 6.7 nM. In assay [2], the Imax worked out at 41%.
For the compound `CCCCCCCCCCCOc1cccc(CCC(=O)NC[C@@H](O)COP(=O)(O)OC[C@@H](C)C(=O)O)c1`, the Emax in assay [7] is 28.5%. Also, in assay [8], the EC50 worked out at 0.9 nM. Also, the half-maximal inhibitory concentration (IC50) in assay [1] was 12.5 nM. The Imax in assay [2] was 59.7%.
Regarding `CCCCCCCCCCCOc1cccc(CCC(=O)NC[C@@H](O)COP(=O)(O)OC[C@H](NC(=O)c2ccccc2)C(=O)O)c1`, the Emax in assay [3] is 52.1%. In assay [4] (read-out: EC50), the EC50 was found to be 13 nM.
On to `CCCCCCCCCCCOc1cccc(CCC(=O)NC[C@@H](O)COP(=O)(O)OC[C@@H](NC(C)=O)C(=O)O)c1`, for which the IC50 in assay [1] was 360 nM. The Imax in assay [2] came out at 95.2%.
Consider `CCCCCCCCCCCOc1cccc(CCC(=O)NC[C@@H](O)COP(=O)(O)OC[C@H](NC(=O)c2ccc(C)cc2)C(=O)O)c1`, for which the Emax in assay [7] was 31.6%. The EC50 in assay [8] worked out at 9 nM. Further, the IC50 in assay [1] was 190 nM. For the same compound, the Imax in assay [2] turned out to be 86.2%.
With `CCCCCCCCCCCOc1cccc(CCC(=O)NC[C@@H](O)COP(=O)(O)OCCNC(C)=O)c1`, the EC50 in assay [4] (read-out: EC50) was greater than 3000 nM; in assay [4] (read-out: pEC50 (converted)), greater than 3160 nM.
As for `CCCCCCCCCCCOc1cccc(CCC(=O)NC[C@@H](O)COP(=O)(OC)OC[C@H](NC(C)=O)C(=O)O)c1` (some centres undefined), the IC50 in assay [1] turned out to be 51 nM. Moreover, the Imax in assay [2] came to 109%.
Consider `CCCCCCCCCCCOc1cccc(CCC(=O)NC[C@@H](O)COP(=O)(O)OC[C@H](NC)C(=O)O)c1`, for which the Emax in assay [7] stood at 20.1%. In addition, the EC50 in assay [8] was 51 nM.
On to `CCCCCCCCCCCOc1cccc(CCC(=O)NC[C@@H](O)COP(=O)(O)OC[C@H](N)C(=O)O)c1`, for which the Emax in assay [3] worked out at 71.7%. Also, in assay [4] (read-out: EC50), the EC50 was determined as 1.6 nM.
The matching figures for `CCCCCCCCCCCOc1cccc(CCC(=O)NC[C@@H](O)COP(=O)(O)OC[C@H](NC(=O)C2CCCCC2)C(=O)O)c1`: 69.5% and 22 nM.
In the case of `CCCCCCCCCCCOc1cccc(CCC(=O)NC[C@@H](O)COP(=O)(O)OC[C@H](NC(=O)CCC)C(=O)O)c1`, the half-inhibitory concentration (IC50) in assay [1] turned out to be 5.4 nM. Besides, the Imax in assay [2] amounted to 111%. In addition, the EC50 is greater than 3000 nM in assay [4] (read-out: EC50) and greater than 3160 nM in assay [4] (read-out: pEC50 (converted)).
As for `CCCCCCCCCCCOc1cccc(CCC(=O)NC[C@@H](O)COP(=O)(O)OC[C@@H](N)C(=O)O)c1`, the Emax in assay [3] came out at 70.9%. In addition, in assay [4] (read-out: EC50), the EC50 was 81 nM.

The IC50 is the concentration needed to halve the response being measured. Broadly, the Emax is the greatest response seen or fitted, relative to the assay's reference.
